Source: ChEMBL document CHEMBL3627695, “1-Benzyl-2-methyl-3-indolylmethylene barbituric acid derivatives: Anti-cancer agents that target nucleophosmin 1 (NPM1)” (Bioorg Med Chem, 2015)

What was measured:
[1] = Anticancer activity against human OCI-AML3 cells expressing mutant NPM1 assessed as apoptosis for 48 hrs by annexin-V and TO-PRO3 staining based flow cytometry; assay type: functional, cell-based; settings: OCI-AML-3, 48 h
In short: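 OCI-AML3 cells (NPM1c+) in logarithmic growth, passaged 2–3 times weekly. Cells were exposed to the indicated compound concentrations for 48 hr, then stained with annexin V and TO-PRO 3. Percent apoptotic cells was read by flow cytometry. AP50 is the concentration at which 50% of cells undergo apoptosis.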

A498 = test: Anticancer activity against human A498 cells after 48 hrs by sulforhodamine B assay; assay type: functional; settings: A498, 48 h
In short: (§1)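 NCI-60 human tumour cell line panel. Compounds dissolved in DMSO/H2O and tested at five 10-fold dilutions (10⁻⁴ M to 10⁻⁸ M) for 48 hr. GI50 is the molar concentration giving 50% reduction in net cell growth relative to cell numbers on day 0.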

ACHN = test: Anticancer activity against human ACHN cells after 48 hrs by sulforhodamine B assay; assay type: functional; in short: as §1
U-251 = test: Anticancer activity against human U251 cells after 48 hrs by sulforhodamine B assay; assay type: functional; settings: U-251, 48 h
In short: (§2)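 NCI-60 panel protocol. Compounds were dissolved in DMSO/H2O and tested at five 10-fold concentrations (10⁻⁴ to 10⁻⁸ M) with 48 hr incubation. GI50 is the molar concentration giving a 50% reduction in net cell growth relative to cell numbers on day 0.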

SR = test: Anticancer activity against human SR cells after 48 hrs by sulforhodamine B assay; assay type: functional; in short: as §2
CAKI-1 = test: Anticancer activity against human Caki1 cells after 48 hrs by sulforhodamine B assay; assay type: functional; settings: CAKI-1, 48 h; in short: as §1
SF-268 = test: Anticancer activity against human SF268 cells after 48 hrs by sulforhodamine B assay; assay type: functional; settings: SF-268, 48 h; in short: as §1
NCI-H226 = test: Anticancer activity against human NCI-H226 cells after 48 hrs by sulforhodamine B assay; assay type: functional; settings: NCI-H226, 48 h; in short: as §1
KM12 = test: Anticancer activity against human KM12 cells after 48 hrs by sulforhodamine B assay; assay type: functional; settings: KM12, 48 h; in short: as §1
Malme-3M = test: Anticancer activity against human MALME-3M cells after 48 hrs by sulforhodamine B assay; assay type: functional; in short: as §1
UO-31 = test: Anticancer activity against human UO31 cells after 48 hrs by sulforhodamine B assay; assay type: functional; settings: UO-31, 48 h; in short: as §2
NCI-H522 = test: Anticancer activity against human NCI-H522 cells after 48 hrs by sulforhodamine B assay; assay type: functional; settings: NCI-H522, 48 h; in short: as §1
MDA-MB-435 = test: Anticancer activity against human MDA-MB-435 cells after 48 hrs by sulforhodamine B assay; assay type: functional; settings: MDA-MB-435, 48 h; in short: as §1
[2] = Anticancer activity against human HOP92 cells after 48 hrs by sulforhodamine B assay; assay type: functional; settings: HOP-92, 48 h; in short: as §1
HCT-15 = test: Anticancer activity against human HCT15 cells after 48 hrs by sulforhodamine B assay; assay type: functional; settings: HCT-15, 48 h; in short: as §1
[3] = Anticancer activity against human RXF393 cells after 48 hrs by sulforhodamine B assay; assay type: functional; settings: RXF 393, 48 h; in short: as §1
DU-145 = test: Anticancer activity against human DU145 cells after 48 hrs by sulforhodamine B assay; assay type: functional; settings: DU-145, 48 h; in short: as §1
OVCAR-8 = test: Anticancer activity against human OVCAR8 cells after 48 hrs by sulforhodamine B assay; assay type: functional; settings: OVCAR-8, 48 h; in short: as §1
SK-OV-3 = test: Anticancer activity against human SKOV3 cells after 48 hrs by sulforhodamine B assay; assay type: functional; settings: SK-OV-3, 48 h; in short: as §1
[4] = Anticancer activity against human RPMI8226 cells after 48 hrs by sulforhodamine B assay; assay type: functional; settings: RPMI-8226, 48 h; in short: as §1
SW-620 = test: Anticancer activity against human SW620 cells after 48 hrs by sulforhodamine B assay; assay type: functional; settings: SW-620, 48 h; in short: as §2
IGROV-1 = test: Anticancer activity against human IGROV1 cells after 48 hrs by sulforhodamine B assay; assay type: functional; settings: IGROV-1, 48 h; in short: as §1
UACC-257 = test: Anticancer activity against human UACC257 cells after 48 hrs by sulforhodamine B assay; assay type: functional; settings: UACC-257, 48 h; in short: as §2
NCI-H322M = test: Anticancer activity against human NCI-H322M cells after 48 hrs by sulforhodamine B assay; assay type: functional; in short: as §1
[5] = Anticancer activity against human MOLT4 cells after 48 hrs by sulforhodamine B assay; assay type: functional; settings: MOLT-4, 48 h; in short: as §1
[6] = Anticancer activity against human NCI-ADR-RES cells after 48 hrs by sulforhodamine B assay; assay type: functional; in short: as §1
TK-10 = test: Anticancer activity against human TK10 cells after 48 hrs by sulforhodamine B assay; assay type: functional; settings: TK-10, 48 h; in short: as §2
SNB-75 = test: Anticancer activity against human SNB75 cells after 48 hrs by sulforhodamine B assay; assay type: functional; settings: SNB-75, 48 h; in short: as §1
A549 = test: Anticancer activity against human A549/ATCC cells after 48 hrs by sulforhodamine B assay; assay type: functional; settings: A549, 48 h; in short: as §1
NCI-H460 = test: Anticancer activity against human NCI-H460 cells after 48 hrs by sulforhodamine B assay; assay type: functional; settings: NCI-H460, 48 h; in short: as §1
[7] = Anticancer activity against human SF539 cells after 48 hrs by sulforhodamine B assay; assay type: functional; settings: SF-539, 48 h; in short: as §1
OVCAR-5 = test: Anticancer activity against human OVCAR5 cells after 48 hrs by sulforhodamine B assay; assay type: functional; settings: OVCAR-5, 48 h; in short: as §1
HOP-62 = test: Anticancer activity against human HOP62 cells after 48 hrs by sulforhodamine B assay; assay type: functional; settings: HOP-62, 48 h; in short: as §1
SK-MEL-5 = test: Anticancer activity against human SK-MEL-5 cells after 48 hrs by sulforhodamine B assay; assay type: functional; settings: SK-MEL-5, 48 h; in short: as §1
BT-549 = test: Anticancer activity against human BT549 cells after 48 hrs by sulforhodamine B assay; assay type: functional; settings: BT-549, 48 h; in short: as §1
SK-MEL-2 = test: Anticancer activity against human SK-MEL-2 cells after 48 hrs by sulforhodamine B assay; assay type: functional; settings: SK-MEL-2, 48 h; in short: as §1
SN12C = test: Anticancer activity against human SN12C cells after 48 hrs by sulforhodamine B assay; assay type: functional; in short: as §1
HL-60(TB) = test: Anticancer activity against human HL-60(TB) cells after 48 hrs by sulforhodamine B assay; assay type: functional; settings: HL-60, 48 h; in short: as §1
K562 = test: Anticancer activity against human K562 cells after 48 hrs by sulforhodamine B assay; assay type: functional; settings: K562, 48 h; in short: as §1
CCRF-CEM = test: Anticancer activity against human CCRF-CEM cells after 48 hrs by sulforhodamine B assay; assay type: functional; in short: as §1
HCT-116 = test: Anticancer activity against human HCT116 cells after 48 hrs by sulforhodamine B assay; assay type: functional; settings: HCT-116, 48 h; in short: as §1
MDA-MB-231 = test: Anticancer activity against human MDA-MB-231 cells after 48 hrs by sulforhodamine B assay; assay type: functional; settings: MDA-MB-231, 48 h; in short: as §1
[8] = Anticancer activity against human COLO205 cells after 48 hrs by sulforhodamine B assay; assay type: functional; settings: COLO 205, 48 h; in short: as §1
[9] = Anticancer activity against human HCC2998 cells after 48 hrs by sulforhodamine B assay; assay type: functional; settings: HCC 2998, 48 h; in short: as §1
[10] = Anticancer activity against human SF295 cells after 48 hrs by sulforhodamine B assay; assay type: functional; settings: SF-295, 48 h; in short: as §1
MCF7 = test: Anticancer activity against human MCF7 cells after 48 hrs by sulforhodamine B assay; assay type: functional; settings: MCF7, 48 h; in short: as §1
T47D = test: Anticancer activity against human T47D cells after 48 hrs by sulforhodamine B assay; assay type: functional; in short: as §2
SNB-19 = test: Anticancer activity against human SNB19 cells after 48 hrs by sulforhodamine B assay; assay type: functional; settings: SNB-19, 48 h; in short: as §1
OVCAR-4 = test: Anticancer activity against human OVCAR4 cells after 48 hrs by sulforhodamine B assay; assay type: functional; settings: OVCAR-4, 48 h; in short: as §1
786-0 = test: Anticancer activity against human 786-0 cells after 48 hrs by sulforhodamine B assay; assay type: functional; settings: 786-0, 48 h; in short: as §1
[11] = Anticancer activity against human Hs 578T cells after 48 hrs by sulforhodamine B assay; assay type: functional; in short: as §1
HT-29 = test: Anticancer activity against human HT-29 cells after 48 hrs by sulforhodamine B assay; assay type: functional; settings: HT-29, 48 h; in short: as §1
M14 = test: Anticancer activity against human M14 cells after 48 hrs by sulforhodamine B assay; assay type: functional; settings: M14, 48 h; in short: as §1
[12] = Anticancer activity against human LOXIMVI cells after 48 hrs by sulforhodamine B assay; assay type: functional; settings: LOX IMVI; in short: as §1
MDA-MB-468 = test: Anticancer activity against human MDA-MB-468 cells after 48 hrs by sulforhodamine B assay; assay type: functional; settings: MDA-MB-468, 48 h; in short: as §1
SK-MEL-28 = test: Anticancer activity against human SK-MEL-28 cells after 48 hrs by sulforhodamine B assay; assay type: functional; settings: SK-MEL-28, 48 h; in short: as §1
OVCAR-3 = test: Anticancer activity against human OVCAR3 cells after 48 hrs by sulforhodamine B assay; assay type: functional; settings: OVCAR-3, 48 h; in short: as §1

In the case of `N#Cc1ccc(Cn2cc(C=C3C(=O)NC(=O)NC3=O)c3ccccc32)cc1`, the AC50 [1] is reported as > 20 µM.

In the case of `Cc1c(C=C2C(=O)NC(=S)NC2=O)c2ccccc2n1Cc1ccc(C#N)cc1`, the GI50 (A498) is reported as 0.22 µM, the GI50 (ACHN) is reported as 1.7 µM and the GI50 (U-251) is reported as 1.61 µM. The GI50 (SR) was 0.56 µM, the GI50 (CAKI-1) was 2.21 µM and the GI50 (SF-268) was 1.6 µM. For the same compound, the GI50 (NCI-H226) was 1.79 µM, the GI50 (KM12) was 1.74 µM and the GI50 (Malme-3M) was 2.5 µM. For the same compound, the GI50 (UO-31) was 1.46 µM, the GI50 (NCI-H522) was 1.75 µM and the GI50 (MDA-MB-435) was 1.49 µM. For the same compound, the GI50 [2] was 1.28 µM, the GI50 (HCT-15) was 1.74 µM and the GI50 [3] was 1.53 µM. It also gave a GI50 (DU-145) of 1.71 µM, a GI50 (OVCAR-8) of 1.32 µM and a GI50 (SK-OV-3) of 2.98 µM. It also gave a GI50 [4] of 0.57 µM, a GI50 (SW-620) of 1.36 µM and a GI50 (IGROV-1) of 1.61 µM. For the same compound, the GI50 (UACC-257) was 1.67 µM, the GI50 (NCI-H322M) was 1.93 µM and the GI50 [5] was 1.82 µM. It also gave a GI50 [6] of 3.83 µM, a GI50 (TK-10) of 1.37 µM and a GI50 (SNB-75) of 2.04 µM. For the same compound, the GI50 (A549) was 2.48 µM, the GI50 (NCI-H460) was 2.01 µM and the GI50 [7] was 1.29 µM. It also gave a GI50 (OVCAR-5) of 1.84 µM, a GI50 (HOP-62) of 1.96 µM and a GI50 (SK-MEL-5) of 1.84 µM. For the same compound, the GI50 (BT-549) was 1.87 µM, the GI50 (SK-MEL-2) was 2.17 µM and the GI50 (SN12C) was 1.4 µM. It also gave a GI50 (HL-60(TB)) of 1.08 µM, a GI50 (K562) of 1.77 µM and a GI50 (CCRF-CEM) of 0.84 µM. It also gave a GI50 (HCT-116) of 1.29 µM, a GI50 (MDA-MB-231) of 1.64 µM and a GI50 [8] of 1.73 µM. The GI50 [9] was 1.79 µM, the GI50 [10] was 1.88 µM and the GI50 (MCF7) was 1.28 µM. For the same compound, the GI50 (T47D) was 2.54 µM, the GI50 (SNB-19) was 1.77 µM and the GI50 (OVCAR-4) was 1.59 µM. It also gave a GI50 (786-0) of 1.76 µM, a GI50 [11] of 1.22 µM and a GI50 (HT-29) of 1.76 µM. For the same compound, the GI50 (M14) was 1.61 µM, the GI50 [12] was 0.9 µM and the GI50 (MDA-MB-468) was 0.38 µM. The GI50 (SK-MEL-28) was 2.08 µM, the AC50 [1] was 2.72 µM and the GI50 (OVCAR-3) was 1.58 µM.
